# What was measured:
# SUMO-activating enzyme [1] = biological target: T1, SUMO-activating enzyme (Homo sapiens, UniProt Q9UBT2); assay: Inhibition of SAE (unknown origin) using SUMO1 as substrate incubated for 60 mins in presence of ATP and PPi by pyrophosphate exchange assay; type: protein-complex assay
# In short: (§1)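 Pyrophosphate exchange assay of E1 activity at 1 mM ATP. Substrates were SUMO1 or SUMO2 for SAE, Ub for UAE and Nedd-8 for NAE.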
# SUMO-activating enzyme [2] = biological target: T1, SUMO-activating enzyme; assay: Inhibition of SAE in human HCT116 cells assessed as reduction in conjugation of SUMO proteins to UBC9 by Western blot analysis; type: cell-based, HCT-116
# In short: (§2)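 HCT116 cells, quantitative Western blot of E2–UBL conjugates. Read-outs were SUMO–UBC9 for SAE, ubiquitin–[…] for UAE and Nedd-8–[…] for NAE.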
# SUMO-activating enzyme [3] = biological target: T1, SUMO-activating enzyme; assay: Inhibition of SAE (unknown origin) using SUMO2 as substrate incubated for 60 mins in presence of ATP and PPi by pyrophosphate exchange assay; type: protein-complex assay; in short: as §1
# [4] = Inhibition of recombinant UAE (unknown origin) in presence of ATP at Km concentration by HTRF assay; parameters: species or system Homo sapiens
# NEDD8 activating enzyme [5] = biological target: T2, NEDD8 activating enzyme (Homo sapiens, UniProt Q8TBC4); assay: Inhibition of NAE (unknown origin) using Nedd-8 as substrate incubated for 60 mins in presence of ATP and PPi by pyrophosphate exchange assay; type: protein-complex assay; in short: as §1
# T2 sequence (Q8TBC4 whole entry): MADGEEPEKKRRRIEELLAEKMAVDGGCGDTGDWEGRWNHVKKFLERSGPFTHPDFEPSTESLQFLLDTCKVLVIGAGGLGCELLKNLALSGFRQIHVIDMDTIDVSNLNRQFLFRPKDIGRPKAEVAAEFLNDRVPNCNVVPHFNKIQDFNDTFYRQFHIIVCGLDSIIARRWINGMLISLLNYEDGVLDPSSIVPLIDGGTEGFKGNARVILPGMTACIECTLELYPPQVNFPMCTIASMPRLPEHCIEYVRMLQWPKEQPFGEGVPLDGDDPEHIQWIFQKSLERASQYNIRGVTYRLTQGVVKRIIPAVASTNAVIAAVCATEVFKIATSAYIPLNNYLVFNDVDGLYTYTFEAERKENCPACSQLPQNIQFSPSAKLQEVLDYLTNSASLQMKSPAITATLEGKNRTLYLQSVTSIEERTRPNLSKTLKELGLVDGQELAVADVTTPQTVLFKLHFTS
# T2 sequence (Q13564 whole entry): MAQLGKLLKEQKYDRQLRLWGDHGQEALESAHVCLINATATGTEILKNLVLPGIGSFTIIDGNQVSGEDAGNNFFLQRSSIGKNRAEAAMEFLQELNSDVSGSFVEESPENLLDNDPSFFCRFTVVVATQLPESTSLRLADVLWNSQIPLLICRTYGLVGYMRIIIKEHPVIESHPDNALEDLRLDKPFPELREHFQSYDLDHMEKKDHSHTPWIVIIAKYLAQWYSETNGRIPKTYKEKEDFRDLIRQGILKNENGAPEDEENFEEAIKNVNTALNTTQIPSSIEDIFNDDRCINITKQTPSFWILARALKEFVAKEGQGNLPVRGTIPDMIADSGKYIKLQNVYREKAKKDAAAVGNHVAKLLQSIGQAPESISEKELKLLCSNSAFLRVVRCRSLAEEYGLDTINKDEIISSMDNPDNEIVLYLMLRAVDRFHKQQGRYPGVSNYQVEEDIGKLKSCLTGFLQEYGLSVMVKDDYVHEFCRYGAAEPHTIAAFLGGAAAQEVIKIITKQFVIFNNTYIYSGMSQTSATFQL
# NEDD8 activating enzyme [6] = biological target: T2, NEDD8 activating enzyme; assay: Inhibition of NAE in human HCT116 cells assessed as reduction in conjugation of Nedd8 […] by Western blot analysis; type: cell-based, HCT-116; in short: as §2
# SUMO-activating enzyme [7] = biological target: T1, SUMO-activating enzyme; assay: Inhibition of recombinant SAE (unknown origin) assessed as reduction in transfer of SUMO1 to UBC9 using SUMO1 as a substrate in presence of ATP at Km concentration by HTRF assay; type: protein-complex assay
# In short: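 HTRF transthiolation assay measuring transfer of SUMO1 to UBC9, the E2 for SAE.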
# SUMO-activating enzyme [8] = biological target: T1, SUMO-activating enzyme; assay: Inhibition of SAE in human HCT116 cells assessed as reduction in redistribution of SUMO2/3 proteins from nucleus to cytosol incubated for 4 hrs by immunofluorescence assay; type: cell-based, HCT-116
# In short: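 HCT-116 cells exposed to compound across a concentration range for 4 h, then stained with anti-SUMO2/3 monoclonal antibody. Automated imaging scored the nuclear (inner) to cytoplasmic (outer) SUMO2/3 ratio. IC50 taken from the dose response.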
# [9] = Inhibition of UAE (unknown origin) using Ub as substrate incubated for 60 mins in presence of ATP and PPi by pyrophosphate exchange assay; parameters: species or system Homo sapiens; in short: as §1
# NEDD8 activating enzyme [10] = biological target: T2, NEDD8 activating enzyme; assay: Inhibition of recombinant NAE (unknown origin) in presence of ATP at Km concentration by HTRF assay; type: protein-complex assay
# HCT-116 [11] = assay: Antitumor activity against human HCT116 cells xenografted in sc dosed NCr nude mouse assessed as tumor growth inhibition administered on day 1, 2, 8, 9, 15, […] and […] by vernier caliper method; type: functional, organism-based; conditions: dose 150.0 mg/kg, time 21.0 day
# [12] = Lipophilicity, logD of compound at pH 7.4; type: physicochemical; conditions: buffer
# [13] = AUC in rat plasma at 1 mg/kg, iv; type: ADME, organism-based; parameters: dose 1 mg/kg
# HCT-116 [14] = assay: Antitumor activity against human HCT116 cells xenografted in sc dosed NCr nude mouse assessed as tumor growth inhibition administered on day 1, 4, 8, 11, 15, 18 and 21 by vernier caliper method; type: functional, organism-based; conditions: dose 200.0 mg/kg, time 21.0 day
# In short: (§3)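 Female NCr nude mice with HCT-116 tumors, n = 10/arm, dosed subcutaneously until Day 21. Schedules were BID x21 (days 1–21) or BID BIW (days 1, 4, 8, 11, 15, 18, 21).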
# HCT-116 [15] = assay: Antitumor activity against human HCT116 cells xenografted in sc dosed NCr nude mouse assessed as tumor growth inhibition administered twice per day for 21 days by vernier caliper method; type: functional, organism-based; conditions: dose 150.0 mg/kg, time 21.0 day; in short: as §3
# [16] = AUC in rat plasma at 10 mg/kg, po; type: ADME, organism-based; parameters: dose 10 mg/kg
# [17] = Half life in rat blood at 1 mg/kg, iv; type: ADME, organism-based
# [18] = Oral bioavailability in rat plasma at 10 mg/kg; type: ADME, organism-based
# [19] = Apparent permeability across basolateral to apical side in human Caco2 cells; type: ADME, cell-based; conditions: Caco-2
# [20] = AUC in rat blood at 10 mg/kg, po; type: ADME, organism-based; parameters: dose 10 mg/kg
# OCI-Ly10 = assay: Cytotoxicity against human OCI-LY10 cells assessed as reduction in cell viability after 72 hrs by CellTiter-Glo luminescent assay; type: functional, cell-based; conditions: OCI-Ly10, 72 h
# [21] = Dissociation constant , pKa of the compound; type: physicochemical
# [22] = Volume of distribution at steady state in rat plasma at 1 mg/kg, iv; type: ADME, organism-based; conditions: read-out: Vdss
# [23] = Clearance in rat plasma at 1 mg/kg, iv; type: ADME, organism-based; conditions: in vivo
# [24] = Half life in rat plasma at 1 mg/kg, iv; type: ADME, organism-based
# Carbonic anhydrase 1 = Carbonic anhydrase 1 (Homo sapiens, UniProt P00915); assay: Inhibition of human erythrocyte CA1 using fluorescein diacetate as substrate at […] by fluorometric esterase assay
# Sequence of Carbonic anhydrase 1 (P00915 whole entry): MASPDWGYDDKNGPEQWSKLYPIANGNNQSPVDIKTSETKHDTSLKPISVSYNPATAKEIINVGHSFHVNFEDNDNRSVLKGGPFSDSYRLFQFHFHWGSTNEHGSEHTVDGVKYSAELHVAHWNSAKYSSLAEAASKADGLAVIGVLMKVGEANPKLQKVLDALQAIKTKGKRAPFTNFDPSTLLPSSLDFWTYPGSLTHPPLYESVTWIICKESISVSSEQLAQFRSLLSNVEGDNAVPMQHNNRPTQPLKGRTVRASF
# [25] = AUC in rat blood at 1 mg/kg, iv; type: ADME, organism-based; parameters: dose 1 mg/kg
# [26] = Clearance in rat blood at 1 mg/kg, iv; type: ADME, organism-based; conditions: in vivo
# [27] = Volume of distribution at steady state in rat blood at 1 mg/kg, iv; type: ADME, organism-based; conditions: read-out: Vdss
# [28] = Apparent permeability across apical to basolateral side in human Caco2 cells; type: ADME, cell-based; conditions: Caco-2
# [29] = Oral bioavailability in rat blood at 10 mg/kg; type: ADME, organism-based
# HCT-116 [30] = assay: Cytotoxicity against human HCT116 cells assessed as reduction in cell viability after 72 hrs by CellTiter-Glo luminescent assay; type: functional, cell-based; conditions: HCT-116, 72 h
# SUMO-activating enzyme [31] = biological target: T1, SUMO-activating enzyme; assay: Inhibition of SAE in human HCT116 cells assessed as redistribution of SUMO2/3 proteins from nucleus to cytosol preincubated for 2 hrs followed by compound washout and measured immediately by immunofluorescence assay; type: cell-based, HCT-116
# In short: (§4)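 Washout format of the SUMO2/3 immunofluorescence assay in HCT116 cells. Cells were exposed to a range of concentrations for 2 h, then washed free of compound.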
# SUMO-activating enzyme [32] = biological target: T1, SUMO-activating enzyme; assay: Inhibition of SAE in human HCT116 cells assessed as redistribution of SUMO2/3 proteins from nucleus to cytosol preincubated for 2 hrs followed by compound washout and measured after 8 hrs by immunofluorescence assay; type: cell-based, HCT-116; in short: as §4
# Carbonic anhydrase 2 = Carbonic anhydrase 2 (Homo sapiens, UniProt P00918); assay: Inhibition of recombinant human CA2 expressed in Escherichia coli using fluorescein diacetate as substrate at […] by fluorometric esterase assay
# [33] = Efflux ratio of apparent permeability across basolateral to apical side over apical to basolateral side in human Caco-2 cells; type: ADME, cell-based
# [34] = Solubility of compound in 10% hydroxypropyl-beta-cyclodextrin after 24 hrs; type: physicochemical
# T1 sequence (Q9UBE0 whole entry): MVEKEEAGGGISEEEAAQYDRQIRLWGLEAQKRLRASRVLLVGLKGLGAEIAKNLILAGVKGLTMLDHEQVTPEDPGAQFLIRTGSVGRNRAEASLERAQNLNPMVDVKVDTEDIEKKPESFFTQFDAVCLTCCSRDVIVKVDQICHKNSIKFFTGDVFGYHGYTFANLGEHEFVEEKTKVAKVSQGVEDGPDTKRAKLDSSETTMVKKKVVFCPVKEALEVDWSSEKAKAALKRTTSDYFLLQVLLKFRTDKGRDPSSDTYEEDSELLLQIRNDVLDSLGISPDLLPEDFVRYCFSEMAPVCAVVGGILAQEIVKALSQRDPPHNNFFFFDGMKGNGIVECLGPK
# T1 sequence (Q9UBT2 whole entry): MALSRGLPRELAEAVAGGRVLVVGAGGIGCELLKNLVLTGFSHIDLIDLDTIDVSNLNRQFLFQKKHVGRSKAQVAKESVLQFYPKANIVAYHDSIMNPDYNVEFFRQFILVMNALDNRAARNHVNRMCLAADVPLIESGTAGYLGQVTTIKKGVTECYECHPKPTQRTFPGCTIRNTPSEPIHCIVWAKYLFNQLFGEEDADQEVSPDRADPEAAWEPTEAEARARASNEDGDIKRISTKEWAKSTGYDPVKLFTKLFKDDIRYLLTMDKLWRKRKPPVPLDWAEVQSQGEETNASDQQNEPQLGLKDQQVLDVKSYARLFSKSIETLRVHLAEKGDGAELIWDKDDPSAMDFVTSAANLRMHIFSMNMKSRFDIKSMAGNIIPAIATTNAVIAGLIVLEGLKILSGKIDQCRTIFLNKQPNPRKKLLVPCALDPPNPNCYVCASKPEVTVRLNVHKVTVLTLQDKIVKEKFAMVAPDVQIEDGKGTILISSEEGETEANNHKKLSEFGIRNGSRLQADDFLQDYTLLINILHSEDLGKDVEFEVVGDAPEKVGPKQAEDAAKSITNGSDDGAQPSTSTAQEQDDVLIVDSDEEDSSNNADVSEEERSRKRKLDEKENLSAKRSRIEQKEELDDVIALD
Compound,IC50 [4] [µM],IC50 (SUMO-activating enzyme [7]) [µM],IC50 (SUMO-activating enzyme [8]) [µM],IC50 (NEDD8 activating enzyme [10]) [µM],logD [12],AUC [13] [µM·h],AUC [16] [µM·h],half-life [17] [h],bioavailability [18] [%],Papp B→A [19] [×10⁻⁶ cm/s],AUC [20] [µM·h],EC50 (OCI-Ly10) [µM],pKa [21],Vd [22] [L/kg],clearance [23] [mL/min/kg],half-life [24] [h],IC50 (Carbonic anhydrase 1) [µM],AUC [25] [µM·h],IC50 (SUMO-activating enzyme [31]) [µM],IC50 (SUMO-activating enzyme [32]) [µM],further results
NS(=O)(=O)OC[C@H]1C[C@@H](Nc2ncncc2C(=O)c2ccn(Cc3ccccc3)n2)C[C@@H]1O,> 1,0.002,0.071,0.19,,,,,,,,,,,,,,,,,IC50 (SUMO-activating enzyme [1]): 0.011 µM; IC50 (SUMO-activating enzyme [2]): 0.013 µM; IC50 (SUMO-activating enzyme [3]): 0.069 µM; IC50 (NEDD8 activating enzyme [5]): 2.6 µM; IC50 (NEDD8 activating enzyme [6]): > 5 µM; IC50 [9]: > 1 µM
NS(=O)(=O)OC[C@H]1C[C@@H](Nc2ncncc2C(=O)c2ccn(Cc3cccc(Br)c3)n2)C[C@@H]1O,,,,0.228,2.6,0.4,0.1,1.2,7.1,64,10.8,0.055,3.6,5.1,85,0.9,0.05,19.1,,,Activity (HCT-116 [11]): Dose-Dependent Effect; Activity (HCT-116 [14]): Dose-Dependent Effect; Activity (HCT-116 [15]): Dose-Dependent Effect; clearance [26]: 1.67 mL/min/kg; Vd [27]: 0.1 L/kg; Papp A→B [28]: 1.2 ×10⁻⁶ cm/s; bioavailability [29]: 6.9%; EC50 (HCT-116 [30]): 0.09 µM
NS(=O)(=O)OC[C@H]1C[C@@H](Nc2ncncc2C(=O)c2cc(C(O)c3cccc(Cl)c3)cs2)C[C@@H]1O (stereo in doubt; 30),> 1,0.001,0.66,0.114,,,,,,,,,,,,,,,1.21,> 10,
Cc1sc(C(=O)c2cncnc2N[C@@H]2C[C@H](COS(N)(=O)=O)[C@@H](O)C2)cc1C1OCCc2ccc(Cl)cc21 (stereo in doubt),> 1,0.0004,0.003,0.386,1.9,0.3,0.6,4,18,64,24.1,0.004,3.5,5,86.7,1.5,0.05,12.5,,,IC50 (Carbonic anhydrase 2): 0.01 µM; efflux ratio [33]: > 16; clearance [26]: 1.67 mL/min/kg; Vd [27]: 0.2 L/kg; Papp A→B [28]: 4 ×10⁻⁶ cm/s; bioavailability [29]: 19%; EC50 (HCT-116 [30]): 0.11 µM; solubility at 24 h [34]: 100 µg/mL
Cc1sc(C(=O)c2cncnc2N[C@@H]2C[C@H](COS(N)(=O)=O)[C@@H](O)C2)cc1Cc1cccc(Cl)c1,> 1,0.0012,0.019,0.032,,,,,,,,,,,,,,,0.066,0.403,
Cc1sc(C(=O)c2cncnc2N[C@@H]2C[C@H](COS(N)(=O)=O)[C@@H](O)C2)cc1C1OCCc2ccc(Cl)nc21 (some centres not stated),> 1,0.0001,0.02,0.203,,,,,,,,,,,,,,,0.018,0.089,
